Calls of active or inactive are those of the source. The calls are words filed in the database; no cut-off is given here.
How the values were obtained:
[1] = test system: Plasmodium falciparum; assay: Antiplasmodial activity against chloroquine-resistant Plasmodium falciparum Dd2 early trophozoites infected in NMRI mice (Mus musculus) RBC assessed as inhibition of hemozoin formation at 10 nM after 24 hrs by microscopic analysis; type: functional, organism-based
Method in brief: (§1)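 D6 and Dd2 cultures synchronized to ring stage with 5% sorbitol, suspended at 1% hematocrit and exposed to drug (from 1 mM stock) for 24 h at 37 °C under 5% O2/5% CO2/90% N2. Giemsa-stained smears examined by microscopy for hemozoin, parasitemia and parasite morphology.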

[2] = test system: Plasmodium falciparum; assay: Antiplasmodial activity against chloroquine-sensitive Plasmodium falciparum D6 early trophozoites infected in NMRI mice (Mus musculus) RBC assessed as inhibition of hemozoin formation at 10 nM after 24 hrs by microscopic analysis; type: functional, organism-based
Method in brief: (§2)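 Ring-stage D6 parasites synchronized with 5% sorbitol, suspended at 1% hematocrit and drug added from 1 mM stock. Incubated 24 h at 37 °C under 5% O2/5% CO2/90% N2 alongside a no-drug control. Giemsa-stained smears were used for parasitemia and for microscopic examination of hemozoin and parasite morphology.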

[3] = test system: Plasmodium falciparum; assay: Inhibition of hemozoin formation in early trophozoites of chloroquine-sensitive Plasmodium falciparum D6 infected in RBC assessed as enlarged digestive vacuole at 100 nM after 24 hrs by microscopic analysis; type: functional, organism-based; method in brief: as §2
[4] = test system: Plasmodium falciparum; assay: Antiplasmodial activity against chloroquine-sensitive Plasmodium falciparum D6 early trophozoites infected in NMRI mice (Mus musculus) RBC assessed as inhibition of hemozoin formation at 50 nM after 24 hrs by microscopic analysis; type: functional, organism-based; method in brief: as §2
[5] = test system: Plasmodium falciparum; assay: Antiplasmodial activity against chloroquine-resistant Plasmodium falciparum Dd2 early trophozoites infected in NMRI mice (Mus musculus) RBC assessed as inhibition of hemozoin formation at 50 nM after 24 hrs by microscopic analysis; type: functional, organism-based; method in brief: as §1
[6] = test system: Mus musculus; assay: Toxicity in NMRI mouse at 30 mg/kg, po administered as single dose; type: organism-based; parameters: dose 30 mg/kg, route oral; details: in vivo
[7] = test system: Plasmodium berghei; assay: Antiplasmodial activity against Plasmodium berghei infected in NMRI mice (Mus musculus) assessed as parasitaemia level at 30 mg/kg, perorally administered as single dose measured after 3 days relative to control; type: functional; details: route oral
Method in brief: (§3)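 P. berghei blood diluted in saline to 10^8 parasitized erythrocytes/mL; 0.2 mL given i.v. to groups of 3 female NMRI mice (controls 5). Compounds dosed at 10 ml/kg either once on day 1 (oral gavage or subcutaneous) or orally at 4, 24, 48, 72 h post-infection. Parasitemia read by FACS on 100,000 RBCs from tail blood on day 3 (single dose) or day 4 (quadruple dose). Activity = % reduction versus control mean. Survival monitored to 30 days.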

[8] = test system: Plasmodium berghei; assay: Antiplasmodial activity against Plasmodium berghei infected in NMRI mice (Mus musculus) assessed as survival rate at 30 mg/kg, perorally administered as single dose; type: functional; details: route oral; method in brief: as §3
[9] = test system: Plasmodium berghei; assay: Antiplasmodial activity against Plasmodium berghei infected in NMRI mice (Mus musculus) assessed as survival rate at 30 mg/kg, perorally administered as 4 consecutive doses measured post last dose; type: functional; details: route oral; method in brief: as §3
[10] = test system: Plasmodium berghei; assay: Antiplasmodial activity against Plasmodium berghei infected in NMRI mice (Mus musculus) assessed as parasitaemia level at 30 mg/kg, perorally administered as 4 consecutive doses measured after 3 days post last dose relative to control; type: functional; details: route oral; method in brief: as §3
[11] = test system: Plasmodium falciparum; assay: Antiplasmodial activity against synchronized chloroquine-resistant Plasmodium falciparum Dd2 infected in NMRI mice (Mus musculus) RBC assessed as inhibition of hemozoin formation at 100 nM after 24 hrs by colorimetric analysis; type: functional, organism-based
Method in brief: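 Sorbitol-synchronized D6 and Dd2 cultures at 1% hematocrit were drug-treated for 24 h at 37 °C. Parasites were freed by freeze-thaw and saponin/Triton lysis buffer (37 °C, 30 min). Hemozoin was pelleted at 215,000 g, washed with acetone and PBS, then dissolved in 0.2 N NaOH. Heme was quantified by A400 (ε 91,000 cm-1M-1) per parasitized erythrocyte. Baseline was taken from 0 h culture.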

[12] = test system: Plasmodium berghei; assay: Antiplasmodial activity against Plasmodium berghei infected in NMRI mice (Mus musculus) assessed as survival rate at 30 mg/kg, subcutaneously administered as single dose; type: functional; details: route subcutaneous; method in brief: as §3
[13] = test system: Plasmodium berghei; assay: Antiplasmodial activity against Plasmodium berghei infected in NMRI mice (Mus musculus) assessed as parasitaemia level at 30 mg/kg, subcutaneously after 3 days relative to control; type: functional; details: route subcutaneous; method in brief: as §3
[14] = test system: Plasmodium falciparum; assay: Antiplasmodial activity against synchronized chloroquine-sensitive Plasmodium falciparum D6 infected in NMRI mice (Mus musculus) RBC assessed as inhibition of hemozoin formation at 10 nM after 24 hrs by colorimetric analysis; type: functional, organism-based
Method in brief: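 D6 cultures synchronized with sorbitol, held at 1% hematocrit, drug-treated 24 h at 37 °C. Parasites freeze-thawed, then lysed 30 min at 37 °C in saponin/Triton X-100 buffer. Hemozoin pelleted at 215,000 g, washed with acetone and PBS, dissolved 2 h in 0.2 N NaOH. Heme read at A400 (ε 91,000 cm-1M-1) and expressed per parasitized erythrocyte. A 0 h culture gave the baseline.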

[15] = test system: Plasmodium berghei; assay: Antiplasmodial activity against Plasmodium berghei infected in NMRI mice (Mus musculus) assessed as parasitaemia level at 46 mg/kg, perorally administered as 4 consecutive doses measured after 4 days post last dose relative to control; type: functional; details: route oral
[16] = test system: Plasmodium berghei; assay: Antiplasmodial activity against Plasmodium berghei infected in NMRI mice (Mus musculus) assessed as survival rate at 46 mg/kg, perorally administered as 4 consecutive doses measured post last dose; type: functional; details: route oral; method in brief: as §3

## Clc1ccc2c(NCCCN3CCC(NC(c4ccccn4)c4ccccn4)CC3)ccnc2c1 [DM-1157]
[1]
  inhibition: Active
[2]
  inhibition: Active
[3]
  inhibition: Active
[4]
  inhibition: Active
[5]
  inhibition: Active
[6]
  Activity: Non-toxic
[7]
  Activity: 94%
[8]
  Survival: 7 days
[9]
  Survival: 27 days
[10]
  Activity: >99.9%
[11]
  inhibition: Active
[12]
  Survival: 9 days
[13]
  Activity: 99.3%
[14]
  inhibition: Active
[15]
  Activity: >99.9%
[16]
  Survival: 30 days
